Assay results as given in ChEMBL document CHEMBL1275352, “Selection of evodiamine as a novel topoisomerase I inhibitor by structure-based virtual screening and hit optimization of evodiamine derivatives as antitumor agents” (J Med Chem, 2010).
Active and inactive are the calls of the source. No cut-off for these calls is given here.

Experiments:
[1] = target: T1, DNA topoisomerase 1 (Homo sapiens) (UniProt P11387); test: Inhibition of DNA topoisomerase 1-mediated supercoiled Escherichia coli pBR322 DNA relaxation at 100 uM by UV transilluminator analysis; settings: 500 uM; in the assay text read “500 uM” for “100 uM”
T1 sequence (whole entry): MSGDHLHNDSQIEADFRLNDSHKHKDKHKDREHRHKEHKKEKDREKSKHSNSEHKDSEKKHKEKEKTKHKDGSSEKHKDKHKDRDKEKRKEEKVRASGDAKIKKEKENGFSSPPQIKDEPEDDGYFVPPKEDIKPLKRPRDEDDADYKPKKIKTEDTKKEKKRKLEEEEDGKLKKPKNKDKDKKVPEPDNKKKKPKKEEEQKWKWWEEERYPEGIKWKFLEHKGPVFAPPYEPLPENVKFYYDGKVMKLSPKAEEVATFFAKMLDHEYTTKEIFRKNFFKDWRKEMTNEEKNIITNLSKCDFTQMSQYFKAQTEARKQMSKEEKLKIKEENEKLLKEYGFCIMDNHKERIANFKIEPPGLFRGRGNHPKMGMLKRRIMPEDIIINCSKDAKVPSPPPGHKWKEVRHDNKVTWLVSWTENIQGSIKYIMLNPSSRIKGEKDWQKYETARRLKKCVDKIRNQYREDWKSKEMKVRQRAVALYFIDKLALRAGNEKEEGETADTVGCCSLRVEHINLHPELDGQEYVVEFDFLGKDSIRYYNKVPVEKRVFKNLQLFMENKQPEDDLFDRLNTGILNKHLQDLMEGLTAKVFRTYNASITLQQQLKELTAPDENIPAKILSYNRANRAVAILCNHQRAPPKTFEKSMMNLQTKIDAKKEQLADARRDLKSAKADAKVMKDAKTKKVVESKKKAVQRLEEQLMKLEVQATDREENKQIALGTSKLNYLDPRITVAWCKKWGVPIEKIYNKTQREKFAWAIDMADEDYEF
How it was run: (§1)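 Purified topoisomerase I was incubated with supercoiled DNA, and inhibition of relaxation by the enzyme was scored. Compounds were tested at concentrations ranging from 1 to 500 μM; an initial screen was run at 500 μM and active compounds were retested at lower concentrations.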

[2] = target: T1, DNA topoisomerase 1 (Homo sapiens); test: Inhibition of DNA topoisomerase 1-mediated supercoiled Escherichia coli pBR322 DNA relaxation by UV transilluminator analysis; how it was run: as §1
A549 = test: Cytotoxicity against human A549 cells after 3 days by MTT assay; format: functional, cell-based; settings: Homo sapiens, A549, 72 h; read-out: IC50
[3] = target: T1, DNA topoisomerase 1 (Homo sapiens); test: Inhibition of DNA topoisomerase 1-mediated supercoiled Escherichia coli pBR322 DNA relaxation at 10 uM by UV transilluminator analysis; how it was run: as §1
MDA-MB-435 = test: Cytotoxicity against human MDA-MB-435 cells after 3 days by MTT assay; format: functional, cell-based; settings: Homo sapiens, MDA-MB-435, 72 h; read-out: IC50
LoVo = test: Cytotoxicity against human LoVo cells after 3 days by MTT assay; format: functional, cell-based; settings: Homo sapiens, LoVo, 72 h; read-out: IC50

## Cc1ccc(S(=O)(=O)c2cc3c(c4nsnc24)C(=O)c2ccccc2C3=O)cc1
[1]
  inhibition: Active
[2]
  inhibition: Dose-dependent effect
A549
  IC50: 0.5 µM
[3]
  inhibition: Active
MDA-MB-435
  IC50: 25 µM
LoVo
  IC50: 43 µM
